Measured values taken from ChEMBL document CHEMBL3351355, “Structure-affinity/activity relationships of 1,4-dioxa-spiro[4.5]decane based ligands at α1 and 5-HT1A receptors” (Eur J Med Chem, 2014).

Experiments:
Rattus norvegicus [1] = species: Rattus norvegicus; test: Selectivity ratio of Kb for alpha1D adrenoceptor in Wistar rat thoracic aorta to Kb for alpha1B adrenoceptor in Wistar rat spleen; type: tissue-based
Rattus norvegicus [2] = species: Rattus norvegicus; test: Selectivity ratio of Kb for alpha1B adrenoceptor in Wistar rat spleen to Kb for alpha1A adrenoceptor in Wistar rat vas deferans; type: tissue-based
[3] = biological target: T1, Alpha-1A adrenergic receptor (Homo sapiens, UniProt P35348); test: Displacement of [3H]prazosin from human recombinant alpha1A adrenoceptor expressed in CHO cells after 30 mins by liquid scintillation counting
T1 sequence (P35348 whole entry): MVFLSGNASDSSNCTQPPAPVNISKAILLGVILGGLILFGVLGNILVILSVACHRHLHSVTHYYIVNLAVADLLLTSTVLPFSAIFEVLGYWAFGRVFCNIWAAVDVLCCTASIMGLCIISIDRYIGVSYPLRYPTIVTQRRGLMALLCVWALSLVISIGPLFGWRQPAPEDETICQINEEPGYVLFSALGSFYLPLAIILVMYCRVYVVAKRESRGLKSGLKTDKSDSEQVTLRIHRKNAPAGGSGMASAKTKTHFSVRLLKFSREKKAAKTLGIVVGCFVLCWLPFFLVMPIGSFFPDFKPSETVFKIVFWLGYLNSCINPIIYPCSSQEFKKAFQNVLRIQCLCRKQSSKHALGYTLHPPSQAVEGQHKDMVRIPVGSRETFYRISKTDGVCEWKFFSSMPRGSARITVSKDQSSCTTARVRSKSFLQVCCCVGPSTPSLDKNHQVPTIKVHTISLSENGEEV

[4] = biological target: T2, Alpha-1A adrenergic receptor (Rattus norvegicus) (UniProt P43140); test: Antagonist activity at alpha1A adrenoceptor in Wistar rat vas deferans assessed as noradrenaline-induced contractions after 30 mins
T2 sequence (whole entry): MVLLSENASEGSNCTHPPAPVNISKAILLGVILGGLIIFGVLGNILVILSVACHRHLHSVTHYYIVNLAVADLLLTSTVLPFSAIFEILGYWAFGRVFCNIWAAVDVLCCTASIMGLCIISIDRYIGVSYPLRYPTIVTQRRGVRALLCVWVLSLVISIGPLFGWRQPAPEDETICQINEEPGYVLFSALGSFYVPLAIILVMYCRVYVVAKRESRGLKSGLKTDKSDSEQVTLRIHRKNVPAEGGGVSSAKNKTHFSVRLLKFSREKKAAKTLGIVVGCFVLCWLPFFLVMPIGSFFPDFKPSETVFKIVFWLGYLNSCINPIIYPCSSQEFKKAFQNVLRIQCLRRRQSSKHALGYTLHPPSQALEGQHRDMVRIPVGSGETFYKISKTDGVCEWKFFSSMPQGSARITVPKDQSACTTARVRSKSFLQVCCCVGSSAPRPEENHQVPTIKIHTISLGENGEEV

[5] = biological target: T3, 5-hydroxytryptamine receptor 1A (Homo sapiens, UniProt P08908); test: Displacement of [3H]8-OH-DPAT from human recombinant 5-HT1A receptor expressed in HeLa cells after 30 mins by liquid scintillation counting; type: cell-based
T3 sequence (P08908 whole entry): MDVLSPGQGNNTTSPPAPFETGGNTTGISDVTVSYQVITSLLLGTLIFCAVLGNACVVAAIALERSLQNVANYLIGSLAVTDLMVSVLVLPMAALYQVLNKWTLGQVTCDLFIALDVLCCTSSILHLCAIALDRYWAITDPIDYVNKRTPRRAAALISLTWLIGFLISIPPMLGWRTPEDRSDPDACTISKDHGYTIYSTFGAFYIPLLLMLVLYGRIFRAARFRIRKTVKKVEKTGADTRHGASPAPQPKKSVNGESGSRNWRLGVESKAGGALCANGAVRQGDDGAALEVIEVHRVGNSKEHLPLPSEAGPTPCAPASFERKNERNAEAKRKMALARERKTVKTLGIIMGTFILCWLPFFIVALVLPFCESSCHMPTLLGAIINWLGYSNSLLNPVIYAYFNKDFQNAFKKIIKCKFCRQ
Summary of the method: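 HeLa cells stably carrying genomic clone G-21 were grown in DMEM with 10% FCS, then lysed in Tris/EDTA pH 7.4. Membranes (80–90 µg protein) were incubated in 50 mM Tris, 2.5 mM MgCl2, 10 µM pargyline, pH 7.4, with 1 nM [3H]8-OH-DPAT and competitor (1 pM–1 µM) for 30 min at 30 °C, in triplicate. Nonspecific binding with 10 µM 5-HT. pKi from 2–3 experiments.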

[6] = biological target: T4, Alpha-1B adrenergic receptor (Rattus norvegicus) (UniProt P15823); test: Antagonist activity at alpha1B adrenoceptor in Wistar rat spleen assessed as phenylephrine-induced contractions after 30 mins
T4 sequence (whole entry): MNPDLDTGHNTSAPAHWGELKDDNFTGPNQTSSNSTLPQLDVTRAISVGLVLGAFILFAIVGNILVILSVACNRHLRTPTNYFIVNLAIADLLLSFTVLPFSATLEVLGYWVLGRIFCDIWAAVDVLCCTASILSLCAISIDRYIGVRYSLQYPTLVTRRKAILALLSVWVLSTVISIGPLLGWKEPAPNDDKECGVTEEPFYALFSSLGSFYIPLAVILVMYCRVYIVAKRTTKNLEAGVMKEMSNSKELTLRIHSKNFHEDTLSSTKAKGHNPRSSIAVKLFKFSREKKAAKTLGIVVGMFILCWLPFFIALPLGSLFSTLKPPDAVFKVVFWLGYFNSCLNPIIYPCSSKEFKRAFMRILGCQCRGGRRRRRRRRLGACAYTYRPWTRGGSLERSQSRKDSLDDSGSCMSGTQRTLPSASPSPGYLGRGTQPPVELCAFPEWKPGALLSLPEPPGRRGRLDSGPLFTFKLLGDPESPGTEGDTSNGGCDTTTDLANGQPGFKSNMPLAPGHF
Summary of the method: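 Spleen strips (bisected longitudinally) in Krebs with 4 µM propranolol, 1 g resting tension, 2 h equilibration. Cumulative phenylephrine curves recorded isometrically at 30 min intervals, the first discarded and the second used as control. Antagonist pre-equilibrated 30 min before a repeat agonist curve.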

Row | SMILES | Ratio (Rattus norvegicus [1]) | Ratio (Rattus norvegicus [2]) | Ki [3] [nM] | pKb [4] | Ki [5] [nM] | pKb [6]
1 | COc1ccccc1N1CCN(CC2COC3(CCNCC3)O2)CC1 (stereo not given) | 0.13 | 1.09 | 49 | 7.74 | 158 | 7.78
2 | COc1ccccc1N1CCN(CC2COC3(CCN(S(=O)(=O)c4ccc([N+](=O)[O-])cc4)CC3)O2)CC1 (stereo not given) | 1.86 | 1.02 | 5.25 | 7.74 | 24.5 | 7.75
3 | COc1ccccc1N1CCN(CC2COC3(CCN(C(=O)c4ccc(C(F)(F)F)cc4)CC3)O2)CC1 (stereo not given) | 0.09 | 3.47 | 10.2 | 7.79 | 50.1 | 8.33
4 | COc1ccccc1N1CCN(CC2COC3(CCN(S(=O)(=O)c4ccccc4)CC3)O2)CC1 (stereo not given) | 0.13 | 2.88 | 7.94 | 7.48 | 52.5 | 7.94
5 | COc1ccccc1N1CCN(CC2COC3(CCN(C(=O)C4CCCCC4)CC3)O2)CC1 (stereo not given) | 0.49 | 2.4 | 30.9 | 6.95 | 20.4 | 7.33
6 | COc1ccccc1N1CCN(CC2COC3(CCN(C(=O)c4ccccc4)CC3)O2)CC1 (stereo not given) | 0.18 | 3.02 | 10.7 | 7.71 | 58.9 | 8.19
7 | COc1ccccc1N1CCN(CC2COC3(CCN(Cc4ccccc4)CC3)O2)CC1 (stereo not given) | 26.3 | 0.29 | 6.76 | 7.72 | 14.5 | 7.18
8 | CCCCNC(=O)N1CCC2(CC1)OCC(CN1CCN(c3ccccc3OC)CC1)O2 (stereo not given) | 0.77 | 1.04 | 20 | 7.38 | 79.4 | 7.4
9 | COc1ccccc1N1CCN(CC2COC3(CCN(S(=O)(=O)c4ccc(Cl)cc4)CC3)O2)CC1 (stereo not given) | 1.02 | 1.32 | 6.46 | 7.24 | 37.2 | 7.36
10 | COc1ccccc1N1CCN(CC2COC3(CCCCC3)O2)CC1 (stereo not given) | 14.4 | 0.87 |  | 6.78 | 5.13 | 6.72
11 | COc1ccccc1N1CCN(CC2COC3(CCN(c4ccccn4)CC3)O2)CC1 (stereo not given) | 0.1 | 1.7 | 17.8 | 7.63 | 8.91 | 7.86
12 | COc1ccccc1N1CCN(CC2COC3(CCN(C(=O)Nc4ccccc4)CC3)O2)CC1 (stereo not given) | 0.12 | 9.12 | 12 | 7.22 | 33.1 | 8.18
13 | COc1ccccc1N1CCN(CC2COC3(CCN(S(=O)(=O)c4cccs4)CC3)O2)CC1 (stereo not given) | 0.16 | 3.89 | 7.94 | 7.46 | 60.3 | 8.05
14 | COc1ccccc1N1CCN(CC2COC3(CCSCC3)O2)CC1 (stereo not given) | 0.16 | 1.07 | 8.51 | 7.6 | 9.33 | 7.63
15 | COc1ccccc1N1CCN(CC2COC3(CCN(C(=O)C(F)(F)F)CC3)O2)CC1 (stereo not given) | 0.31 | 10.7 | > 1000 | 6.97 | 324 | 8
16 | COc1ccccc1N1CCN(CC2COC3(CCN(S(=O)(=O)c4cccc([N+](=O)[O-])c4)CC3)O2)CC1 (stereo not given) | 0.69 | 1.48 | 3.02 | 7.97 | 43.7 | 8.14
17 | COc1ccccc1N1CCN(CC2COC3(CCN(c4ccccc4)CC3)O2)CC1 (stereo not given) | 0.74 | 0.6 | 6.46 | 7.78 | 15.8 | 7.56
18 | COc1ccccc1N1CCN(CC2COC3(CCN(S(=O)(=O)c4ccc(C)cc4)CC3)O2)CC1 (stereo not given) | 0.11 | 3.23 | 4.57 | 7.4 | 26.9 | 7.91
19 | COc1ccccc1N1CCN(CC2COC3(CCOCC3)O2)CC1 (stereo not given) | 1.44 | 0.41 | 17 | 7.55 | 46.8 | 7.17
20 | COc1ccccc1N1CCN(CC2COC3(CCN(C(C)=O)CC3)O2)CC1 (stereo not given) | 0.05 | 3.55 | 60.3 | 7.17 | 64.6 | 7.72
21 | COc1ccccc1N1CCN(CC2COC3(CCN(C(=O)C4CCCN4)CC3)O2)CC1 (stereo not given) | 0.07 | 2.69 | 11.7 | 7.43 | 36.3 | 7.86
22 | COc1ccccc1N1CCN(CC2COC3(CCN(C(=O)NC(C)(C)C)CC3)O2)CC1 (stereo not given) | 0.13 | 0.61 | 12.6 | 7.63 | 87.1 | 7.42
23 | COc1ccccc1N1CCN(CC2COC3(CCN(C(=O)c4ccco4)CC3)O2)CC1 (stereo not given) | 0.49 | 1.82 | 21.4 | 7.43 | 42.7 | 7.69
24 | COc1ccccc1N1CCN(CC2COC3(CCN(S(C)(=O)=O)CC3)O2)CC1 (stereo not given) | 0.52 | 1.12 | 18.6 | 7.41 | 145 | 7.46
25 | COc1ccccc1N1CCN(CC2COC3(CCN(S(=O)(=O)c4ccc(OC(F)(F)F)cc4)CC3)O2)CC1 (stereo not given) | 0.42 | 5.75 | 8.91 | 6.98 | 69.2 | 7.74
26 | COc1ccccc1N1CCN(CC2COC3(CCS(=O)(=O)CC3)O2)CC1 (stereo not given) | 0.34 | 2.09 | 9.77 | 7.34 | 81.3 | 7.66
